Compound activity deposited in PubChem by Sanford-Burnham Center for Chemical Genomics.
Sampled rows, rich in hits. Any-hit rate of the full collection: about 0.77%.
mIAP inh = mouse IAP inhibition; AID 2806; purified mouse IAP, CDP-Star luminescence, 30 min; inhibition, % at 10 µM; 330,000 tested, 0.2% active;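 active means inhibition of at least 40% at 10 µM in the primary screen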
bIAP inhibitor = intestinal alkaline phosphatase (bovine) inhibition | 190,000 tested, under 10 active | purified bovine IAP, CDP-star luminescence, 30 min | inhibition, % at 20 µM;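 active means over 50% inhibition of intestinal alkaline phosphatase at 20 µM in the single-dose screen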
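Incubation: 30 min reaction at room temperature / Material: purified bovine intestinal alkaline phosphatase (IAP) enzyme / Input: enzyme at 1/65,000,000 dilution / Dosing: 20 µM single dose / Signal: CDP-star luminescence signal / Reagent: CDP-star chemiluminescent phosphatase substrate, 30 µM final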
mIAP activ = mouse IAP activation; muIAP, CDP-Star luminescence, 30 min; hits give high values; 1 = vehicle-only enzyme signal, 0 = enzyme-free wells; activation factor at 10 µM; 330,000 tested, 0.24% active; AID 2805;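 active means activation factor of at least 2 at 20 µM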
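System: mouse IAP enzyme. Reagent: CDP-Star chemiluminescent phosphatase substrate. Benchmarks: DMSO wells, no-enzyme wells. Times: 30 min enzyme-substrate-compound incubation at room temperature. Detection: luminescence from enzymatic CDP-Star hydrolysis. Doses: test compounds delivered from DMSO solution.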
hIAP activ = human IAP activation | P09923 | purified human IAP, CDP-Star luminescence, 30 min; hits give high values; 1 = vehicle-only enzyme, 0 = enzyme-free background | activation factor at 10 µM | 330,000 tested, 0.16% active | AID 2524;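 active means activation factor of the enzyme at least 2-fold when tested at 20 µM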
Target sequence (P09923 whole entry, looked up): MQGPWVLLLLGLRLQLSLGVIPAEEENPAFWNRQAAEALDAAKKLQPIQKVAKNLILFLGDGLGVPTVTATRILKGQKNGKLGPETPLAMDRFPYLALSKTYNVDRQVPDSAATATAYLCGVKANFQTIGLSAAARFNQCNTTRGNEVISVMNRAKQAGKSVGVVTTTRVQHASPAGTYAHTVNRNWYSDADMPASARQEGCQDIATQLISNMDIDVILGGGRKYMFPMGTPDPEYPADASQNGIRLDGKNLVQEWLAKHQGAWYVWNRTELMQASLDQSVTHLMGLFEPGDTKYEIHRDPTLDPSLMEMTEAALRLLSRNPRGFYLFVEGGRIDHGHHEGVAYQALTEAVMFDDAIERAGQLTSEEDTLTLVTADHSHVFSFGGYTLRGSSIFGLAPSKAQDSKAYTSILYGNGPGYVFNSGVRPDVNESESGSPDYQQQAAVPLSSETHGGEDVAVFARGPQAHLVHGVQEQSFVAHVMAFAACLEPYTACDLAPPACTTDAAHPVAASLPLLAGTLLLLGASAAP
hIAP inh = human IAP inhibition | AID 2544 | 330,000 tested, 0.12% active | inhibition, % at 10 µM | purified IAP, CDP-Star luminescence, 30 min;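 active means inhibition reaching a set limit with compound at 10 µM in the primary screen, cut at about 35% in these data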
bIAP activator = intestinal alkaline phosphatase (bovine) activation | purified bovine IAP, CDP-star luminescence, 30 min; hits give high values; fold of DMSO-control signal, blank-subtracted | activation factor at 20 µM | 200,000 tested, 0.17% active;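 active means activation factor of 2 or more at 20 µM, a signal rise over negative controls twice the positive control's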
Each line names hits and unclear results; the compound was inactive in the other large screens.

CC(C1CC2CCC1C2)N1CC(O)=C(c2nc3ccccc3[nH]2)C1=N (stereo not drawn)	none (no result: bIAP inhibitor, bIAP activator)
Cc1ccc(NC(=S)NCc2ccc3[nH]c4c(c3c2)CCCC4)cc1	mIAP activ 2.4
O=C(NCC1CCN(c2ccc(S(=O)(=O)N3CCOCC3)cc2)CC1)Nc1ccccc1	mIAP activ 2.1 (no result: bIAP inhibitor, bIAP activator)
Cc1cccc(OCC(=O)Nc2ccncc2)c1C	none (no result: bIAP inhibitor, bIAP activator)
CCN(CCNC(=O)C1CCN(Cc2nc(-c3cccc(Cl)c3)oc2C)CC1)c1ccccc1	bIAP activator 2.9
FC(F)(F)Sc1ccc(NC(=S)NCc2ccccc2)cc1	mIAP activ 2.3 (no result: bIAP inhibitor, bIAP activator)
CCOC(=O)c1ccc(NC(=O)Nc2ccc(F)cc2)cc1	mIAP activ 2.54
CC(=O)NC(=S)NNC(=O)CCc1ccccc1	bIAP activator 2.2
CC(Cc1cccs1)NC(=O)Nc1cccc(Cl)c1 (stereo not drawn)	mIAP activ 2.3
Cc1ccc(NC(=O)NCCSc2ccc(C)cc2)cc1	mIAP activ 2.5
CCN(CC)S(=O)(=O)c1ccc(C)c(NC(=S)NC2CCCCC2)c1	mIAP activ 2 (no result: bIAP inhibitor, bIAP activator)
Cc1nc2cc(NC(=O)Nc3ccc(Br)cc3)ccc2o1	mIAP activ 2
O=C(Nc1ccc(Cl)c(Cl)c1)Nc1nc(-c2ccccc2)cs1	mIAP activ 2.11
NNC(=S)Nc1ccc(S(=O)(=O)N2CCOCC2)cc1	none (no result: bIAP inhibitor, bIAP activator)
O=C(Nc1ccccc1)NC1(C(=O)N2CCN(C(=O)c3ccco3)CC2)CCCCC1	bIAP activator 6.3
COc1cccc(OCC(=O)NNC(=O)c2cccs2)c1	mIAP inh 41
CC1=NN(c2ccc(C)cc2)C(=O)/C1=C/c1ccc(-c2cc([N+](=O)[O-])ccc2O)o1	none (no result: bIAP inhibitor, bIAP activator)
O=C(CCC1CCCCC1)Nc1ncn[nH]1	bIAP activator 2.3
CC(C)(C)n1nnnc1CN1C2CCC1CC(NC(=O)Nc1ccccc1)C2 (stereo not drawn)	bIAP activator 2.2
CC(C)c1ccc(NC(=S)NCc2ccc3c(c2)OCO3)cc1	mIAP activ 2.5
Cc1ccc(NC(=O)COc2ncnc3cc([N+](=O)[O-])ccc23)cc1S(=O)(=O)N1CCOCC1	none (no result: bIAP inhibitor, bIAP activator)
O=C(COC(=O)C1=COCCO1)NC1CCCCC1	none (no result: bIAP inhibitor, bIAP activator)
Cc1cccc(NC(=S)NC(C)CCc2ccccc2)c1 (stereo not drawn)	mIAP activ 2.2
COc1ccc(CNC(=S)Nc2ccc(F)c(Cl)c2)cc1	mIAP activ 2.62
O=C(NC1CC2CCC(C1)N2Cc1nnnn1Cc1ccco1)NC12CC3CC(CC(C3)C1)C2 (stereo not drawn)	bIAP activator 3.4
CC(C)COc1ccc(CSCCNC(=S)Nc2ccccc2)cc1	mIAP activ 2.4
CC1CCCN(C(=O)c2ccc(Br)c(S(=O)(=O)N3CCOCC3)c2)C1 (stereo not drawn)	none (no result: bIAP inhibitor, bIAP activator)
CC(C)c1ccc(NC(=O)C(c2ccccc2)N2CC(=O)Nc3ccccc32)cc1 (stereo not drawn)	mIAP activ 2.1
CC(C)N(CCCNC(=O)C1CCN(C(=O)c2cc3sccc3n2C)CC1)Cc1ccccc1	none (no result: bIAP inhibitor, bIAP activator)
Cc1cc(O)c(CN(C)C)c2c1C(=O)/C(=C/c1ccco1)O2	none (no result: bIAP inhibitor, bIAP activator)
O=C(O)Cc1ccc(O)c(O)c1	mIAP inh 60 (no result: bIAP inhibitor, bIAP activator)
Fc1cc(Br)ccc1NC(=S)NCCc1ccccc1	mIAP activ 2.2
COc1ccc(C2Nc3ccccc3C(=O)N2O)cc1OC (stereo not drawn)	none
COc1cccc(NC(=S)NC2CC3CCCC(C2)N3CC(C)C)c1 (stereo not drawn)	mIAP activ 2.8
COC(=O)/C=c1/s/c(=C(/C#N)C(=O)N2CCCCC2)n(-c2ccccc2)c1=O	none
Cc1ccc(NC(=S)N2CCN(C(=O)C3CCCO3)CC2)cc1 (stereo not drawn)	none
S=C(NCc1ccc(Cl)cc1Cl)Nc1ccccc1	mIAP activ 2.35
Cc1ccc(S(=O)(=O)NCCc2nnc3ccc(SCC(=O)Nc4nc(C)cs4)nn23)cc1	none
COc1ccc(/C=C(\NC(=O)c2ccc([N+](=O)[O-])cc2)C(=O)NCCCN2CCOCC2)cc1	none (no result: bIAP inhibitor, bIAP activator)
CC1CN(C(=O)CCCN2C(=O)c3ccccc3C2=O)CC(C)O1 (stereo not drawn)	none (no result: bIAP inhibitor, bIAP activator)
O=C(COc1ccc(F)cc1)N1CCCc2ccccc21	none (no result: bIAP inhibitor, bIAP activator)
CC(/C=N/NC(=O)c1n[nH]c2c1CCC2)=C\c1ccccc1	none
O=C(NCc1cccnc1)c1cc2ccccc2oc1=O	none
COc1ccccc1NC(=S)NCCSc1ccc(Cl)cc1	none
O=C(CCNC(=O)c1ccccc1)NCCc1ccc(Cl)cc1	none (no result: bIAP inhibitor, bIAP activator)
CCCCC(=O)Nc1cnc(NC(=O)c2cccs2)cc1C	none (no result: bIAP inhibitor, bIAP activator)
Cc1ccc(S(=O)(=O)N[C@@H](CC(C)C)C(=O)N2CCC(C(=O)N[C@H](C(=O)O)C(C)C)CC2)cc1	none (no result: bIAP inhibitor, bIAP activator)
COc1ccc(OC)c(NC(=O)CSCc2cnn(-c3ccccc3)c2-n2cccc2)c1	none
Cc1ccc2c(c1)-n1c(nc3ccccc3c1=O)C(CC(C)C)NC2=O (stereo not drawn)	none (no result: bIAP inhibitor, bIAP activator)
Cc1cc(C)cc(SCc2noc(C(=O)NCC3CCCO3)c2C(=O)O)c1 (stereo not drawn)	none
Cc1ccc2c(c1)-n1c(nc3ccc(C)cc3c1=O)C(Cc1ccccc1)NC2=O (stereo not drawn)	none (no result: bIAP inhibitor, bIAP activator)
COc1ccc(CC(=O)NNC(=O)c2ccco2)cc1OC	none (no result: bIAP inhibitor, bIAP activator)
COc1ccc(NC(=O)NC2CCCc3ccccc32)c(OC)c1 (stereo not drawn)	none (no result: bIAP inhibitor, bIAP activator)
CCOC(=O)C1(CCc2ccccc2)CCN(C(=O)C2CCCO2)CC1 (stereo not drawn)	none
CCc1ccc(N=Nc2ccc(O)c3[nH]cnc23)cc1	mIAP inh 40 (no result: bIAP inhibitor, bIAP activator)
NC(=O)COC(=O)CC12CC3CC(CC(Br)(C3)C1)C2	none
O=C(NC1CCN(S(=O)(=O)c2ccc(F)cc2)CC1)c1cccc(F)c1	none (no result: bIAP inhibitor, bIAP activator)
Cc1cc(O)c2c(c1)C(=O)c1cc(O)cc(O)c1C2=O	none (no result: bIAP inhibitor, bIAP activator)
Cc1cc(C)c(S(=O)(=O)Nc2ccc(O)c(Sc3ncn[nH]3)c2)c(C)c1	mIAP inh 69
COc1ccccc1-c1cc(C(=O)N2CCN(S(=O)(=O)c3ccc(C)cc3)CC2)[nH]n1	mIAP activ 2.3 (no result: bIAP inhibitor, bIAP activator)
